# Measurements from ChEMBL document CHEMBL1140728, “Synthesis and biological activity of human neuropeptide S analogues modified in position 2” (J Med Chem, 2008).
# Non-standard residues stand in square brackets, D forms with d. Residues, ends and D or L forms follow the SMILES beside them. Phe(4-NO2) = N[C@@H](Cc1ccc([N+](=O)[O-])cc1)C(=O)O; Dip = N[C@H](C(=O)O)C(c1ccccc1)c1ccccc1; 2Nal = N[C@@H](Cc1ccc2ccccc2c1)C(=O)O; hPhe = N[C@@H](CCc1ccccc1)C(=O)O; Tic = O=C(O)[C@@H]1Cc2ccccc2CN1; β3hF = N[C@H](CC(=O)O)Cc1ccccc1; Phg = N[C@H](C(=O)O)c1ccccc1
# What was measured:
# Type in all cases: functional, cell-based
# [1] = target: T1, Neuropeptide S receptor (Mus musculus) (UniProt Q8BZP8); assay: Agonist activity at mouse recombinant NPS receptor expressed in HEK293 cells assessed as intracellular calcium mobilization at 10 umol
# T1 sequence (whole entry): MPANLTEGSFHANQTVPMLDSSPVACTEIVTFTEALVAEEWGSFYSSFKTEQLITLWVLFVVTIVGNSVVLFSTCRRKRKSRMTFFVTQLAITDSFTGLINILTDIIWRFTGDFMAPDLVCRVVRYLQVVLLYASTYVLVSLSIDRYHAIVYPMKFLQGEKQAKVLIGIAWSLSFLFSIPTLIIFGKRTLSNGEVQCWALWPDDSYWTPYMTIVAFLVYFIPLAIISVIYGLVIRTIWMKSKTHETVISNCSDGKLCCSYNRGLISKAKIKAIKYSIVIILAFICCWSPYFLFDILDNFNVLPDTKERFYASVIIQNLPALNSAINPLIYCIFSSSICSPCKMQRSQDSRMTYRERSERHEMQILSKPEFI
# [2] = target: T1, Neuropeptide S receptor (Mus musculus); assay: Agonist activity at mouse recombinant NPS receptor expressed in HEK293 cells assessed as intracellular calcium mobilization relative to baseline
# In short: (§1)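 HEK293 cells stably expressing mouse NPSR, kept in DMEM with 10% FBS, 2 mM L-glutamine and hygromycin (100 mg/L), were seeded at 50 000 cells/well. Next day they were loaded with Fluo-4 AM (3 µmol), probenecid (2.5 mmol) and 0.01% pluronic acid for 30 min at 37 °C. Agonist dilutions in HBSS/HEPES with 0.02% BSA were added, and FlexStation II fluorescence was read at 22 °C.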
# Neuropeptide S receptor = target: T2, Neuropeptide S receptor (Mus musculus, UniProt Q8BZP8); assay: Agonist activity at mouse recombinant NPS receptor expressed in HEK293 cells assessed as intracellular calcium mobilization; in short: as §1
# T2 sequence (Q8BZP8 whole entry): T1 sequence (whole entry)
Molecule,Activity [1] [%],Emax [2] [%],EC50 (Neuropeptide S receptor) [nM]
CSCC[C@H](NC(=O)CNC(=O)[C@@H](NC(=O)CNC(=O)[C@@H](NC(=O)CNC(=O)[C@H](CC(N)=O)NC(=O)[C@H](CCCNC(=N)N)NC(=O)[C@@H](NC(=O)[C@@H](N)CO)C(c1ccccc1)c1ccccc1)C(C)C)[C@@H](C)O)C(=O)N[C@@H](CCCCN)C(=O)N[C@@H](CCCCN)C(=O)N[C@H](C(=O)N[C@@H](CO)C(=O)N[C@@H](Cc1ccccc1)C(=O)N[C@@H](CCC(N)=O)C(=O)N[C@@H](CCCNC(=N)N)C(=O)N[C@@H](C)C(=O)N[C@@H](CCCCN)C(=O)N[C@@H](CO)C(=O)O)[C@@H](C)O (H-S[Dip]RNGVGTGMKKTSFQRAKS-OH),130,,
CSCC[C@H](NC(=O)CNC(=O)[C@@H](NC(=O)CNC(=O)[C@@H](NC(=O)CNC(=O)[C@H](CC(N)=O)NC(=O)[C@H](CCCNC(=N)N)NC(=O)[C@@H]1Cc2ccccc2CN1C(=O)[C@@H](N)CO)C(C)C)[C@@H](C)O)C(=O)N[C@@H](CCCCN)C(=O)N[C@@H](CCCCN)C(=O)N[C@H](C(=O)N[C@@H](CO)C(=O)N[C@@H](Cc1ccccc1)C(=O)N[C@@H](CCC(N)=O)C(=O)N[C@@H](CCCNC(=N)N)C(=O)N[C@@H](C)C(=O)N[C@@H](CCCCN)C(=O)N[C@@H](CO)C(=O)O)[C@@H](C)O (H-S[Tic]RNGVGTGMKKTSFQRAKS-OH),,244,8.13
CSCC[C@H](NC(=O)CNC(=O)[C@@H](NC(=O)CNC(=O)[C@@H](NC(=O)CNC(=O)[C@H](CC(N)=O)NC(=O)[C@H](CCCNC(=N)N)NC(=O)[C@H](CCc1ccccc1)NC(=O)[C@@H](N)CO)C(C)C)[C@@H](C)O)C(=O)N[C@@H](CCCCN)C(=O)N[C@@H](CCCCN)C(=O)N[C@H](C(=O)N[C@@H](CO)C(=O)N[C@@H](Cc1ccccc1)C(=O)N[C@@H](CCC(N)=O)C(=O)N[C@@H](CCCNC(=N)N)C(=O)N[C@@H](C)C(=O)N[C@@H](CCCCN)C(=O)N[C@@H](CO)C(=O)O)[C@@H](C)O (H-S[hPhe]RNGVGTGMKKTSFQRAKS-OH),,216,4.17
CSCC[C@H](NC(=O)CNC(=O)[C@@H](NC(=O)CNC(=O)[C@@H](NC(=O)CNC(=O)[C@H](CC(N)=O)NC(=O)[C@H](CCCNC(=N)N)NC(=O)C[C@H](Cc1ccccc1)NC(=O)[C@@H](N)CO)C(C)C)[C@@H](C)O)C(=O)N[C@@H](CCCCN)C(=O)N[C@@H](CCCCN)C(=O)N[C@H](C(=O)N[C@@H](CO)C(=O)N[C@@H](Cc1ccccc1)C(=O)N[C@@H](CCC(N)=O)C(=O)N[C@@H](CCCNC(=N)N)C(=O)N[C@@H](C)C(=O)N[C@@H](CCCCN)C(=O)N[C@@H](CO)C(=O)O)[C@@H](C)O (H-S[β3hF]RNGVGTGMKKTSFQRAKS-OH),177,,
CSCC[C@H](NC(=O)CNC(=O)[C@@H](NC(=O)CNC(=O)[C@@H](NC(=O)CNC(=O)[C@H](CC(N)=O)NC(=O)[C@H](CCCNC(=N)N)NC(=O)[C@H](Cc1ccc2ccccc2c1)NC(=O)[C@@H](N)CO)C(C)C)[C@@H](C)O)C(=O)N[C@@H](CCCCN)C(=O)N[C@@H](CCCCN)C(=O)N[C@H](C(=O)N[C@@H](CO)C(=O)N[C@@H](Cc1ccccc1)C(=O)N[C@@H](CCC(N)=O)C(=O)N[C@@H](CCCNC(=N)N)C(=O)N[C@@H](C)C(=O)N[C@@H](CCCCN)C(=O)N[C@@H](CO)C(=O)O)[C@@H](C)O [[2Nal2]hNPS] (H-S[2Nal]RNGVGTGMKKTSFQRAKS-OH),,213,2.19
H-SDRNGVGTGMKKTSFQRAKS-OH,39,,
H-SERNGVGTGMKKTSFQRAKS-OH,170,,
H-SFRNGVGTGMKKTSFQRAKS-OH [NEUROPEPTIDE S],,270,1.1
H-SHRNGVGTGMKKTSFQRAKS-OH,,288,132
H-SLRNGVGTGMKKTSFQRAKS-OH,,282,8.32
H-SQRNGVGTGMKKTSFQRAKS-OH,54,,
H-SWRNGVGTGMKKTSFQRAKS-OH,,323,2.24

# Continued, values first:
Activity [1] [%],Emax [2] [%],EC50 (Neuropeptide S receptor) [nM],Molecule
,290,3.63,CSCC[C@H](NC(=O)CNC(=O)[C@@H](NC(=O)CNC(=O)[C@@H](NC(=O)CNC(=O)[C@H](CC(N)=O)NC(=O)[C@H](CCCNC(=N)N)NC(=O)[C@H](Cc1ccc([N+](=O)[O-])cc1)NC(=O)[C@@H](N)CO)C(C)C)[C@@H](C)O)C(=O)N[C@@H](CCCCN)C(=O)N[C@@H](CCCCN)C(=O)N[C@H](C(=O)N[C@@H](CO)C(=O)N[C@@H](Cc1ccccc1)C(=O)N[C@@H](CCC(N)=O)C(=O)N[C@@H](CCCNC(=N)N)C(=O)N[C@@H](C)C(=O)N[C@@H](CCCCN)C(=O)N[C@@H](CO)C(=O)O)[C@@H](C)O (H-S[Phe(4-NO2)]RNGVGTGMKKTSFQRAKS-OH)
141,,,CSCC[C@H](NC(=O)CNC(=O)[C@@H](NC(=O)CNC(=O)[C@@H](NC(=O)CNC(=O)[C@H](CC(N)=O)NC(=O)[C@H](CCCNC(=N)N)NC(=O)[C@@H](NC(=O)[C@@H](N)CO)c1ccccc1)C(C)C)[C@@H](C)O)C(=O)N[C@@H](CCCCN)C(=O)N[C@@H](CCCCN)C(=O)N[C@H](C(=O)N[C@@H](CO)C(=O)N[C@@H](Cc1ccccc1)C(=O)N[C@@H](CCC(N)=O)C(=O)N[C@@H](CCCNC(=N)N)C(=O)N[C@@H](C)C(=O)N[C@@H](CCCCN)C(=O)N[C@@H](CO)C(=O)O)[C@@H](C)O (H-S[Phg]RNGVGTGMKKTSFQRAKS-OH)
103,,,H-SKRNGVGTGMKKTSFQRAKS-OH
49,,,H-SNRNGVGTGMKKTSFQRAKS-OH
114,,,H-STRNGVGTGMKKTSFQRAKS-OH
,312,2.34,H-SYRNGVGTGMKKTSFQRAKS-OH
